From ChEMBL document CHEMBL3352211, “Ganoboninketals A-C, Antiplasmodial 3,4-seco-27-Norlanostane Triterpenes from Ganoderma boninense Pat” (J Nat Prod, 2014)

What was measured:
[1] = tested on: A549; experiment: Cytotoxicity against human A549 cells assessed as reduction in cell viability after 72 hrs by MTT assay; assay type: functional, cell-based; details: A549, 72 h
In short: (§1)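 Cells were exposed to compounds (DMSO solvent) for 72 h at 37 °C in 5% CO2. MTT (0.5 mg/mL in medium) was added for 4 h, and formazan was dissolved in DMSO and read at 540 nm. Inhibition rates were plotted against concentration to give IC50 (±SD); three independent experiments, each in triplicate.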

[2] = tested on: RAW264.7; experiment: Cytotoxicity against mouse RAW264.7 cells assessed as reduction in cell viability at 200 uM; assay type: cell-based; details: raw264.7, 200 µM
[3] = tested on: HeLa; experiment: Cytotoxicity against human HeLa cells assessed as reduction in cell viability after 72 hrs by MTT assay; assay type: functional, cell-based; in short: as §1
[4] = tested on: Plasmodium falciparum; experiment: Antiplasmodial activity against Plasmodium falciparum 3D7 infected in human RBC assessed as reduction in parasitemia after 48 hrs by fluorescence assay; assay type: functional, organism-based; details: 3D7, 48 h
In short: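 P. falciparum 3D7 was grown in human RBCs in Albumax II-supplemented RPMI 1640. Assay cultures at 2% hematocrit and 1% parasitemia were exposed to compounds (DMSO solvent) for about 48 h at 37 °C. Parasite DNA was labelled with PicoGreen in TE buffer pH 7.5 with 2% Triton X-100 for 30 min in the dark and read at ex 485 / em 538 nm. IC50 came from linear interpolation; three independent experiments, each in triplicate.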

[5] = tested on: RAW264.7; experiment: Antiinflammatory activity in mouse RAW264.7 cells assessed as inhibition of NO production after 24 hrs by Griess assay; assay type: functional, cell-based; details: RAW264.7, 24 h
In short: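 RAW 264.7 mouse macrophages were kept in RPMI 1640 with 10% heat-inactivated FBS, penicillin and streptomycin at 37 °C and 5% CO2. They were seeded at 5 × 10^5 cells/mL. After 1 h, LPS (1 mg/mL as printed) and graded compound concentrations (DMSO solvent) were added for 24 h. Supernatant NO was measured by Griess reaction.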

SMILES | IC50 [4] [nM] | IC50 [5] [µM] | IC50 [1] [µM] | Activity [2] | IC50 [3] [µM]
C=C(C)[C@@H]1C[C@H](OC(C)=O)C2=C(C(=O)C[C@]34CO[C@@]5(CC)CC[C@](C)(O5)[C@H]3CC[C@@]24C)[C@@]1(C)CCC(=O)OC | 4000 | 98.3 | 47.6 | Non-toxic | > 100
C[C@@H]1CC[C@H]2[C@@H](C)C(=O)O[C@@H]3O[C@@]4(C)CC[C@@H]1[C@]32OO4 [ARTEMISININ] | 30.4 |  |  |  | 
C=C(C)[C@@H]1C[C@H](OC(C)=O)[C@]23OC[C@]4(CC(=O)[C@@H]2[C@@]1(C)CCC(=O)OC)[C@@]3(C)CC[C@@]41O[C@@]2(CC)CC[C@]1(C)O2 | 1700 | 60.9 | 35.8 | Non-toxic | > 100

More lines, in order of falling IC50 [5], values ahead:

IC50 [4] [nM] | IC50 [5] [µM] | SMILES | IC50 [1] [µM] | Activity [2] | IC50 [3] [µM]
 | 53.7 | C[C@]12CCC(=O)C=C1CC[C@@H]1[C@@H]2[C@@H](O)C[C@@]2(C)[C@H]1CC[C@]2(O)C(=O)CO [HYDROCORTISONE] |  |  | 
7900 | 24.3 | C=C(C)[C@@H]1CC(=O)C2=C(C(=O)C[C@]34CO[C@@]5(CC)CC[C@](C)(O5)[C@H]3CC[C@@]24C)[C@@]1(C)CCC(=O)OC | > 100 | Non-toxic | 65.5
